PPC-1+TRAIL kill – compounds killing PPC-1 cancer cells with TRAIL present (potentiator screen, no TRAIL-free arm); cell killing (% activity), % at 4 µM or 5 µM; actives 0.41% (n = 220,000); PPC-1 cells + TRAIL, ATPLite viability luminescence;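 active = cell killing above 50% in the first pass at 4 µM, then a duplicate retest at 5 µM averaging 50% or more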;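 also: plate controls were cells with TRAIL plus DMSO for no effect and medium-only wells lacking cells for full effect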
FLuc act counter – firefly luciferase counter-screen for stimulation assays; AID 1027; activation factor at 10 µM; P08659; 200,000 tested, under 10 active; ATPlite luciferase biochemical, luminescence, 10 min; 0 = ATP-free wells, 1 = DMSO control;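 active = luciferase activation factor, scaled between plate controls, of at least 2 with compound at 10 µM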
Target sequence (P08659 whole entry, looked up): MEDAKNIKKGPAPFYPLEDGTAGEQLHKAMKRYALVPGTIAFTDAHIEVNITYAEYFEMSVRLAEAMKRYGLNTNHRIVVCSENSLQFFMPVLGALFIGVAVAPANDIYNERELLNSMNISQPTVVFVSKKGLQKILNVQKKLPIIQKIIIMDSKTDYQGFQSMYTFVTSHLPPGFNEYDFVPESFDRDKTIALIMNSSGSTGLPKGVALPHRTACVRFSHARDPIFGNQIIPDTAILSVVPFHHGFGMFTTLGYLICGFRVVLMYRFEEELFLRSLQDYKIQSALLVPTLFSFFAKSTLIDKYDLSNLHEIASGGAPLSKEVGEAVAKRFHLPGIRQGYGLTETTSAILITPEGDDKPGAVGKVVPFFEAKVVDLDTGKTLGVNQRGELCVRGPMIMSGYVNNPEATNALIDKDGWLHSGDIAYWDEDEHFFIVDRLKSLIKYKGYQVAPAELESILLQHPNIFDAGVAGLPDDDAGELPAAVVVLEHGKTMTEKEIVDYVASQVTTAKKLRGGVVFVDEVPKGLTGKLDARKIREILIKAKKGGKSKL
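test system = cell-free luciferase reagent | medium = PBS as buffer for the ATP substrate | dosing = test compounds dosed from 2 mM stocks in 100% DMSO | incubation = 10 min at ambient temperature | detection = luminescence measurement of luciferase light output | benchmarks = low control with PBS replacing ATP, high control enzyme plus ATP without compound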
FLuc inh counter – counter-screen for luciferase assay inhibitors: firefly luciferase inhibition. ATPLite firefly luciferase biochemical luminescence, 10 min. inhibition, % at 10 µM. actives 1.5% (n = 200,000);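 active = inhibition above about 50% when tested at 10 µM, limit read from the data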
TRAIL sens C8 – caspase-8 TRAIL sensitization | AID 624354 | inhibition (viability loss, TRAIL sensitization), % at 10 µM | actives 1% (n = 360,000) | NB7+C8 cells + TRAIL, ATPlite viability luminescence;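 active = compounds causing at least 50% loss of cell viability in the single-dose screen, relative to plate controls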
* marks the source's active call; other numbers are inactive results; . = not tested or not shown. Hits are enriched below; roughly 1.5% of the tested compounds scored in any of these assays.

SMILES | PPC-1+TRAIL kill | FLuc act counter | FLuc inh counter | TRAIL sens C8
N/C(=N\OC(=O)c1cccc2ccccc12)c1cccc([N+](=O)[O-])c1 | 2.1 | 1 | 2.0 | 15.1
O=C(/C=C/c1ccccc1Cl)Nc1cccc(O)c1 | 45.2 | 0.2 | 84.5* | 72.0*
Cc1ccc(C(=O)O/N=C/c2ccc3c(c2)OCO3)cc1 | 3.3 | 0.4 | 58.8* | -6.8
C(=N\Nc1nncc2ccccc12)/c1ccccc1 | 27.4 | . | . | 49.7*
Cc1cc(/C=C\c2ccccc2)nc2ccccc12 | 31.6 | 0.3 | 67.6* | 46.7
COc1ccc(/C=N/Nc2nccnc2Cl)cc1 | 34.2 | 0.3 | 70.0* | 46.3
COc1cc(CCNC2=CC(=O)c3ncccc3C2=O)ccc1O | . | . | . | 57.8*
Brc1nc(-c2ccccc2)nc(-c2ccccc2)c1Br | . | . | . | 93.9*
C=C1CCC2C(C)(C)[C@H](O)CC[C@@]2(C)[C@@H]1COc1cc(=O)oc2ccccc12 (some centres undefined) | -0.3 | 1.1 | -7.0 | 8.7
Cc1ccccc1NC(=O)C(=O)NCCc1c[nH]c2ccccc12 | -13.7 | 1 | -2.3 | -6.5
O=C(N/N=C/c1ccc(OCc2ccccc2)cc1)c1cc[n+](Cc2ccccc2)cc1 | -2.4 | 1 | 4.3 | -3.4
CC(C)Oc1ccc(C(=O)Nc2nnc(SCC(=O)N3CCOCC3)s2)cc1 | 93.6* | 0 | 97.2* | 98.0*
O=C(Nc1ccc(-c2ccc3nncn3n2)cc1)C1CCCC1 | 3.3 | 0.5 | 51.8* | 27.5
COc1ccc(Cn2c(=O)oc3ccccc32)cc1F | . | . | . | -5.2
CCn1c(=O)cc(OCC(=O)N(C)C2CCCCC2)c2ccccc21 | -12.2 | 1 | -3.4 | -2.0
C(=N\Nc1nc2ccccc2[nH]1)/c1ccc2c(c1)OCO2 | 21.6 | 0.5 | 54.9* | 3.8
Cc1ccc(/C=N/Nc2cccc3cccnc23)c(O)c1 | -20.4 | 0.4 | 59.5* | 37.8
CC(C)(C)c1ccc(C(=O)O/N=C(\N)c2ccccc2)cc1 | . | . | . | 92.6*
O=[N+]([O-])c1ccc(Oc2ccc(OCc3ccccc3)cc2)nc1 | . | . | . | 12.9
CCCn1c(O)c(N=NC(=O)CNC(=O)c2cccnc2)c2ccccc21 | . | . | . | -16.9
COc1ccc(CC(=O)O/N=C(\N)c2ccccc2)cc1OC | . | . | . | 14.2
COc1cc(OC)cc(C(=O)OCC(=O)c2cc(C)n(CC3CCCO3)c2C)c1 (centres undefined) | . | . | . | 15.3
Cc1cc(NC(=O)NC(=O)c2ccc(F)cc2F)n[nH]1 | 27.9 | 0.5 | 53.2* | 23.1
CC[C@@H](C)[C@H](CN[C@H](CNC)C(C)C)NC[C@@H](C)c1ccc(CC(C)C)cc1 | . | . | . | 64.5*
O=C(Nc1ncn[nH]1)c1ccccc1O | 2.3 | . | . | 2.7
SMILES | PPC-1+TRAIL kill | FLuc act counter | FLuc inh counter | TRAIL sens C8
Cc1ccc(OCCSCc2nnc(NC(=O)Nc3cccc(Cl)c3)s2)cc1 | 32.1 | 1.1 | -8.1 | 52.5*
CCOc1ccc(-c2nc(-c3cccnc3)no2)cc1 | 32.4 | 0.3 | 71.0* | 57.6*
CCCOc1cccc(-c2cc(C(=O)NNC(=S)NCC)c3ccccc3n2)c1 | 37.5 | 0.5 | 47.9 | 39.0
COc1ccc(C2CC(c3cccs3)=NN2C(=O)CSC2=NN3CCCC(=O)N=C3S2)cc1 (centres undefined) | 14.0 | 1.1 | -6.8 | 26.8
c1cn2c(NC3CCCC3)c(-c3ccc(N4CCOCC4)cc3)nc2cn1 | 41.8 | 0.2 | 81.1* | -20.7
Cc1ccc(/C=N/c2sc3c(c2C#N)CCC3)s1 | 5.6 | 0.3 | 71.5* | 5.1
O=C(O)c1ccc(-c2noc(-c3ccccc3F)n2)cc1 | . | . | . | -3.4
C/C(=N\Nc1nncc2ccccc12)c1ccc(O)cc1 | . | . | . | 59.8*
O=C(Oc1c(CN2CCOCC2)cc(Cl)c2cccnc12)c1cccs1 | 25.3 | 1 | 1.2 | 52.4*
O=C(Nc1ccccc1C(=O)N/N=C/c1ccc(F)cc1)c1ccccc1Br | 15.6 | 0.3 | 74.0* | 8.4
Cc1cc(N/N=C/c2ccc(F)cc2)nc(-n2nc(C)cc2C)n1 | 8.4 | . | . | 6.5
CCCN(CC1CC1)C(=S)NC(=O)c1ccc(S(=O)(=O)N2CCOCC2)cc1 | 10.3 | 1 | -2.7 | -2.4
CC(C)COC(=O)/C(C#N)=C/c1cn(Cc2ccccc2)c2ccccc12 | 11.2 | 1 | 0.2 | 16.4
COC(=O)C1=C(C(=O)OC)[C@@H]2N(Cc3ccccc3)c3ccccc3[C@@]23C[C@@H](C(=O)OC)N(C(=O)c2cccs2)C3=N1 | 5.2 | . | . | 54.2*
Cc1nc(-c2coc3cc(O)c(C)cc3c2=O)cs1 | 12.5 | 0.2 | 82.7* | 60.2*
O=C(COc1ncnc2ccccc12)NCCC1=CCCCC1 | -11.2 | 1.1 | -8.0 | -6.0
CCCC(=O)N1CCCC(c2cc(C(=O)Nc3ccccc3)no2)C1 (centres undefined) | . | . | . | 51.6*
COc1cc(Cl)c(C)cc1NC(=O)CN(C)Cc1cccc(OC)c1OC | 43.7 | 1 | 1.1 | 11.1
Cc1ccc2c(C)nc(N/C(N)=N/S(=O)(=O)c3ccc([N+](=O)[O-])cc3)nc2c1 | 4.2 | 1.1 | -8.9 | 7.7
Cc1cc(/C=N/NC(=O)c2ccccn2)c(C)n1-c1cccc([N+](=O)[O-])c1 | 19.6 | 0.9 | 10.8 | -2.2
O=C(N/N=C/C(Br)=C\c1ccccc1)c1n[nH]c2c1CCC2 | 37.4 | 0.6 | 42.2 | 35.6
CCCN1CCN(C(=O)CCCNC(=O)Cn2cnc3sc(C)c(C)c3c2=O)CC1 | 0.9 | 1 | -2.2 | 2.3
COc1ccc(/C=N/Nc2nc3ccccc3c(=O)n2-c2ccccc2)cc1OC | 26.6 | 0.3 | 69.3* | 52.6*
Cc1ccc(/C=C/C(=O)Nc2sc3c(c2C#N)CCCC3)o1 | 12.5 | 1.1 | -5.3 | 24.6
CCOc1ccc(-n2c(SC(C)C)nc3c(c2=O)SCC3)cc1 | 40.7 | 1 | -4.1 | 3.6
SMILES | PPC-1+TRAIL kill | FLuc act counter | FLuc inh counter | TRAIL sens C8
CN(C)c1nc(N2CCOCC2)nc(N(c2ccccc2)c2ccccc2)n1 | -15.5 | 1.1 | -7.1 | -2.0
COc1ccc(C(=O)O/N=C(\N)c2ccccc2Cl)cc1OC | . | . | . | 78.3*
COc1ccc(-c2csc(N3N=C(C)C(C)C3=O)n2)cc1 (centres undefined) | 22.9 | 0.4 | 60.7* | 7.7
CCn1c(CNc2cccc(Cl)c2)nnc1SCC(=O)OC1CCCCC1 | 18.4 | 1 | -0.2 | 19.3
Cc1nn(C(C)C(=O)NCCN2CCCC2)c(=O)c2c1sc1ccccc12 (centres undefined) | . | . | . | -29.2
Cc1cc(C)nc(NC(=O)c2ccc3c(c2)OCO3)c1 | 17.8 | 0.4 | 55.8* | .
CCOC(=O)c1nnn2c1nc(SCC(C)=O)c1ccccc12 | 12.2 | . | . | -7.1
C=C(C)CC(NCc1ccco1)c1ccc(OC)cc1 (centres undefined) | 17.2 | 1 | -0.9 | -20.0
CC(=O)Nc1ccccc1NC(=O)c1ccccc1 | -12.7 | 1.1 | -6.7 | 22.1
CN(C)S(=O)(=O)c1ccc2nc(NC(=O)c3cccnc3)sc2c1 | 26.9 | 0.4 | 55.4* | 20.9
CC(=O)Oc1ccc(C23c4ccccc4C2(OC(C)=O)c2cc(OC(C)=O)ccc23)cc1 (centres undefined) | . | . | . | 7.4
Cc1nonc1OC(C)CNc1ccc([N+](=O)[O-])cc1 (centres undefined) | 6.4 | 1 | 0.5 | -7.1
CCCCC(CC)CN1C(=O)/C(=C/c2ccncc2)SC1=S (centres undefined) | 3.1 | 1 | 0.4 | 86.5*
COc1cc2c3nnc(-c4ccc(F)cc4)c-3cn(Cc3ccc(C)cc3)c2cc1OC | 14.6 | 1 | -2.4 | 84.1*
CC(C)(C)c1ccc(-c2nc3cc(N)ccc3o2)cc1 | . | . | . | 71.7*
O=c1c2ccccc2c(/C=N/c2nnc(Cc3ccccc3)s2)c(O)n1-c1ccc(Cl)cn1 | -3.8 | 0.5 | 50.2* | 9.4
